Laboratory results reported in ChEMBL document CHEMBL2093137, “WHO-TDR NTD Screening”.
pIC50: −log10 of the molar value. In brackets after ≈: the same amount, converted by molar mass.

What was measured:
Schistosoma mansoni [1] = assay: (§1) WHO-TDR: Schistosomiasis; assay type: functional, organism-based
How it was run: (§2)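 A diverse library of 10,000 compounds from Life Chemicals, filtered for drug-likeness and reactive groups, was screened against whole larval and/or adult Schistosoma mansoni worms of the Puerto Rican strain. Previously published standard procedures were followed, with a reference drug as positive control. Activity is given as percent inhibition and as IC50.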

Onchocerca lienalis = assay: (§3) WHO-TDR: Onchocerciasis; assay type: functional; parameters: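 at 12.5 µM on microfilariae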
How it was run: (§4)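 A diverse library of 10,000 compounds from Life Chemicals, filtered for drug-likeness and reactive groups, was screened against whole microfilariae of Onchocerca ochengi or Onchocerca lienalis. These animal pathogens served as stand-ins for the human parasite. Activity is given as percent inhibition and as IC50.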

[2] = system: Trypanosoma brucei brucei; assay: WHO-TDR: Human African Trypanosomiasis (HAT); assay type: functional, organism-based; settings: Squib-427
How it was run: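 Values are IC50 figures for antiparasitic potency. They come from a whole-organism screen of 10,000 diverse Life Chemicals compounds against bloodstream-form Trypanosoma brucei (Squib 427 strain).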

[3] = WHO-TDR: Cytotoxicity; assay type: toxicity, cell-based; settings: human, MRC5 cells
Trypanosoma cruzi = assay: WHO-TDR: Chagas disease; assay type: functional, organism-based, Homo sapiens; settings: MRC5
How it was run: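 Intracellular amastigotes of the Trypanosoma cruzi Tulahuen CL2 beta-galactosidase strain, grown in MRC-5SV2 human lung fibroblast host cells, were tested in a whole-organism screen. The compounds came from a 10,000-member diverse Life Chemicals library that had been filtered for drug-likeness and reactive groups. Previously published standard procedures were followed, with a reference drug as positive control, and potency is reported as IC50.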

Plasmodium falciparum K1 = assay: WHO-TDR: Malaria; assay type: functional, organism-based, Homo sapiens; settings: Erythrocyte
How it was run: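 Values are IC50 figures for antiplasmodial potency. They come from a whole-organism screen of 10,000 diverse Life Chemicals compounds against Plasmodium falciparum K1 growing inside human red blood cells, run by previously published standard procedures.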

Schistosoma mansoni [4] = assay: as §1; assay type: functional; parameters: concentration or dose not given beside the values; how it was run: as §2
Leishmania infantum = assay: WHO-TDR: Leishmaniasis; assay type: functional, organism-based, Mus musculus; settings: Macrophage
How it was run: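 Values are IC50 figures for antiparasitic potency. They come from a whole-organism screen of a 10,000-compound diverse Life Chemicals library against Leishmania infantum MHOM/MA(BE)/67 amastigotes inside murine peritoneal macrophage host cells.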

Onchocerca ochengi = assay: as §3; assay type: functional; parameters: concentration or dose not given beside the values; how it was run: as §4;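 also: at 12.5 µM on microfilariae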
Brugia malayi [5] = assay: (§5) WHO-TDR: Lymphatic Filariasis; assay type: functional; parameters: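 tested at 10 µM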
How it was run: (§6)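 A diverse library of 10,000 compounds from Life Chemicals was screened against Brugia malayi microfilariae in a whole-organism assay. The library had been filtered for drug-likeness and reactive groups. Activity is given as percent inhibition and as IC50.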

Brugia malayi [6] = assay: as §5; assay type: functional, organism-based; how it was run: as §6
Brugia malayi [7] = assay: as §5; assay type: functional; parameters: concentration or dose not given beside the values; how it was run: as §6; remark: listed apart in the source

SMILES: COC(=O)c1sc(-c2ccccc2)cc1NC(=O)CCS(=O)(=O)c1ccccc1
- pIC50 (Schistosoma mansoni [1]): 5.09
- % Inhibition (Onchocerca lienalis): 13.3%
- IC50 [2]: > 9.7 µg/mL
- IC50 [3]: > 9.7 µg/mL
- IC50 (Trypanosoma cruzi): > 9.7 µg/mL
- IC50 (Plasmodium falciparum K1): > 9.7 µg/mL
- % Inhibition (Schistosoma mansoni [4]): 100%
- IC50 (Leishmania infantum): > 9.7 µg/mL

SMILES: CCN(c1ccccc1)S(=O)(=O)c1ccc(C(=O)Nc2sc3c(c2C(=O)NC)CCCC3)cc1
- pIC50 (Schistosoma mansoni [1]): 5.00
- % Inhibition (Onchocerca lienalis): 13.3%
- IC50 [2]: > 11 µg/mL
- IC50 [3]: > 11 µg/mL
- IC50 (Trypanosoma cruzi): 5.24 µg/mL (≈ 10.5 µM)
- IC50 (Plasmodium falciparum K1): 7.35 µg/mL (≈ 14.8 µM)
- % Inhibition (Schistosoma mansoni [4]): 100%
- IC50 (Leishmania infantum): > 11 µg/mL

SMILES: C=CCN(CC=C)S(=O)(=O)c1ccc(C(=O)Nc2nc3ccc(C(C)C)cc3s2)cc1
- pIC50 (Schistosoma mansoni [1]): 5.24
- % Inhibition (Onchocerca lienalis): 0%
- IC50 [2]: > 11 µg/mL
- IC50 [3]: > 11 µg/mL
- IC50 (Trypanosoma cruzi): 4.48 µg/mL (≈ 9.84 µM)
- IC50 (Plasmodium falciparum K1): > 11 µg/mL
- % Inhibition (Schistosoma mansoni [4]): 100%
- IC50 (Leishmania infantum): > 11 µg/mL

SMILES: CCc1ccc(NC(=O)c2oc3ccccc3c2NC(=O)Cc2cccs2)cc1
- pIC50 (Schistosoma mansoni [1]): 5.19
- % Inhibition (Onchocerca lienalis): 0%
- IC50 [2]: > 12.1 µg/mL
- IC50 [3]: > 12.1 µg/mL
- IC50 (Trypanosoma cruzi): > 12.1 µg/mL
- IC50 (Plasmodium falciparum K1): > 12.1 µg/mL
- % Inhibition (Schistosoma mansoni [4]): 100%
- IC50 (Leishmania infantum): > 12.1 µg/mL

SMILES: CCOC(=O)c1oc2ccccc2c1NC(=O)c1cc(C)no1
- IC50 (Schistosoma mansoni [1]): 2.21 µg/mL
- % Inhibition (Onchocerca ochengi): 0%
- % Inhibition (Brugia malayi [5]): 20%
- IC50 [2]: > 9.43 µg/mL
- IC50 [3]: > 9.43 µg/mL
- IC50 (Trypanosoma cruzi): > 9.43 µg/mL
- IC50 (Plasmodium falciparum K1): > 9.43 µg/mL
- % Inhibition (Schistosoma mansoni [4]): 100%
- IC50 (Leishmania infantum): > 9.43 µg/mL

SMILES: C#CCn1/c(=N\C(=O)c2cc(C)no2)sc2cc(S(N)(=O)=O)ccc21
- IC50 (Schistosoma mansoni [1]): 3.16 µg/mL
- % Inhibition (Onchocerca ochengi): 0%
- % Inhibition (Brugia malayi [5]): 0%
- IC50 [2]: > 11.3 µg/mL
- IC50 [3]: > 11.3 µg/mL
- IC50 (Trypanosoma cruzi): > 11.3 µg/mL
- IC50 (Plasmodium falciparum K1): > 11.3 µg/mL
- % Inhibition (Schistosoma mansoni [4]): 100%
- IC50 (Leishmania infantum): > 11.3 µg/mL

SMILES: O=C(Cc1csc(NC(=O)C2CCC(=O)N2)n1)NCc1ccccn1 (configuration not stated)
- IC50 (Schistosoma mansoni [1]): 2.48 µg/mL
- % Inhibition (Onchocerca ochengi): 0%
- % Inhibition (Brugia malayi [5]): 20%
- IC50 [2]: > 10.8 µg/mL
- IC50 [3]: > 10.8 µg/mL
- IC50 (Trypanosoma cruzi): > 10.8 µg/mL
- IC50 (Plasmodium falciparum K1): > 10.8 µg/mL
- % Inhibition (Schistosoma mansoni [4]): 100%
- IC50 (Leishmania infantum): > 10.8 µg/mL

SMILES: O=C(NCCOc1ccc2nnc(-c3ccccc3)n2n1)c1ccccc1C(F)(F)F
- IC50 (Schistosoma mansoni [1]): 3.38 µg/mL
- % Inhibition (Onchocerca ochengi): 0%
- % Inhibition (Brugia malayi [5]): 33.33%
- IC50 [2]: > 12.8 µg/mL
- IC50 [3]: > 12.8 µg/mL
- IC50 (Trypanosoma cruzi): > 12.8 µg/mL
- IC50 (Plasmodium falciparum K1): > 12.8 µg/mL
- % Inhibition (Schistosoma mansoni [4]): 100%
- IC50 (Leishmania infantum): > 12.8 µg/mL

SMILES: COc1ccc(Cl)cc1C(=O)NCCOc1ccc2nnc(-c3ccc(F)cc3)n2n1
- IC50 (Schistosoma mansoni [1]): 3.58 µg/mL
- % Inhibition (Onchocerca ochengi): 0%
- % Inhibition (Brugia malayi [5]): 33.33%
- IC50 [2]: > 13.3 µg/mL
- IC50 [3]: > 13.3 µg/mL
- IC50 (Trypanosoma cruzi): > 13.3 µg/mL
- IC50 (Plasmodium falciparum K1): > 13.3 µg/mL
- % Inhibition (Schistosoma mansoni [4]): 100%
- IC50 (Leishmania infantum): 4.29 µg/mL (≈ 9.71 µM)

SMILES: O=C(CCC1CCCCC1)N1CCN(c2ccc(-c3cccnc3)nn2)CC1
- IC50 (Schistosoma mansoni [1]): 3.15 µg/mL
- % Inhibition (Onchocerca ochengi): 50%
- % Inhibition (Brugia malayi [5]): 33.33%
- IC50 [2]: > 11.4 µg/mL
- IC50 [3]: > 11.4 µg/mL
- IC50 (Trypanosoma cruzi): 4.89 µg/mL (≈ 12.9 µM)
- IC50 (Plasmodium falciparum K1): 6.4 µg/mL (≈ 16.9 µM)
- % Inhibition (Schistosoma mansoni [4]): 100%
- IC50 (Leishmania infantum): > 11.4 µg/mL

SMILES: O=C(c1ccccc1F)N1CCN(c2ccc(-c3ccccn3)nn2)CC1
- IC50 (Schistosoma mansoni [1]): 2.36 µg/mL
- % Inhibition (Onchocerca ochengi): 100%
- % Inhibition (Brugia malayi [5]): 33.33%
- IC50 [2]: 1.59 µg/mL (≈ 4.37 µM)
- IC50 [3]: 2.77 µg/mL (≈ 7.63 µM)
- IC50 (Trypanosoma cruzi): 0.375 µg/mL (≈ 1.03 µM)
- IC50 (Plasmodium falciparum K1): 0.396 µg/mL (≈ 1.09 µM)
- % Inhibition (Schistosoma mansoni [4]): 100%
- IC50 (Leishmania infantum): > 10.9 µg/mL

SMILES: O=S(=O)(c1ccccc1Cl)N1CCN(c2ccc(-c3ccco3)nn2)CC1
- IC50 (Schistosoma mansoni [1]): 2.79 µg/mL
- % Inhibition (Onchocerca ochengi): 0%
- % Inhibition (Brugia malayi [5]): 0%
- IC50 [2]: > 12.1 µg/mL
- IC50 [3]: > 12.1 µg/mL
- IC50 (Trypanosoma cruzi): > 12.1 µg/mL
- IC50 (Plasmodium falciparum K1): > 12.1 µg/mL
- % Inhibition (Schistosoma mansoni [4]): 100%
- IC50 (Leishmania infantum): > 12.1 µg/mL

SMILES: Cc1nn(-c2ccccc2)c2[nH]cc(C(=O)Nc3ccc(F)c(Cl)c3)c(=O)c12
- pIC50 (Brugia malayi [6]): 5.23
- % Inhibition (Onchocerca lienalis): -1%
- % Inhibition (Brugia malayi [5]): 100%
- IC50 [2]: 4.14 µg/mL (≈ 10.4 µM)
- % Inhibition (Brugia malayi [7]): 33.33%
- IC50 [3]: 1 µg/mL (≈ 2.53 µM)
- IC50 (Trypanosoma cruzi): 1.96 µg/mL (≈ 4.93 µM)
- IC50 (Plasmodium falciparum K1): > 11.9 µg/mL
- % Inhibition (Schistosoma mansoni [4]): 62.5%
- IC50 (Leishmania infantum): 2.34 µg/mL (≈ 5.9 µM)

SMILES: CCOc1ccc(NC(=O)CSc2nncc(O)n2)cc1
- pIC50 (Schistosoma mansoni [1]): 5.24
- % Inhibition (Onchocerca lienalis): 0%
- IC50 [2]: 2.53 µg/mL (≈ 8.27 µM)
- IC50 [3]: 3.01 µg/mL (≈ 9.83 µM)
- IC50 (Trypanosoma cruzi): 3.3 µg/mL (≈ 10.8 µM)
- IC50 (Plasmodium falciparum K1): 0.566 µg/mL (≈ 1.85 µM)
- % Inhibition (Schistosoma mansoni [4]): 100%
- IC50 (Leishmania infantum): > 9.19 µg/mL
